The source of these data is ChEMBL document CHEMBL1142121, “Triterpenoids from the floral spikes of Betula platyphylla var. japonica and their reversing activity against multidrug-resistant cancer cells” (J Nat Prod, 2007).

Molecules are shown by their SMILES. Activity calls are given as the source filed them. The rule behind the calls is not given here.

What is called IC50 is the concentration that inhibits the measured activity by half.

One experiment relates to KB. Nature of the experiment: Cytotoxicity against human KB cells after 48 hrs by MTT assay. Type of experiment: cell-based. Put shortly: (§1)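 KB and KB-C2 cells grown in DMEM with 10% FBS, with KB-C2 maintained with 2 µg/mL colchicine. 5 × 10^3 cells/well were preincubated 24 h, then exposed 48 h at 37 °C, 5% CO2 to graded concentrations (DMSO final <0.5%). MTT read-out. IC50 was the concentration giving 50% of vehicle-control absorbance. Mean ± SE of 3–4 experiments.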
In general terms: Formazan colour is commonly taken as a measure of viable cells.

Experiment [1] can be described thus: Cytotoxicity against human colchicine-resistant KBC2 cells after 48 hrs by MTT assay. Type of experiment: cell-based. The following applies: KB-C2, 48 h. Put shortly: as §1
Experiment [2] in a line: Cytotoxicity against human colchicine-resistant KBC2 cells in presence of 2.5 uM colchicine after 48 hrs by MTT assay. Type of experiment: cell-based. The following applies: KB-C2, 48 h. Put shortly:
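Colchicine-resistant KB-C2 cells, maintained in DMEM/10% FBS with 2 µg/mL colchicine. Seeded at 5 × 10^3 cells/well, preincubated 24 h, then given graded test concentrations (DMSO final <0.5%) together with 2.5 µM colchicine for 48 h at 37 °C, 5% CO2. MTT read-out. IC50 was 50% of vehicle-control absorbance. Mean ± SE, 3–4 experiments.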

The subject of another experiment is K562. The experiment is described as follows: Cytotoxicity against human K562 cells after 48 hrs by MTT assay. Type of experiment: cell-based. The note with it: K562, 48 h. Put shortly: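 K562 leukemia cells, 1 × 10^4 cells/well in medium with 10% FBS, preincubated 24 h. Test samples were then added at various concentrations (DMSO final <0.5%) for 48 h at 37 °C, 5% CO2. MTT assay. IC50 was 50% absorbance relative to vehicle controls. Mean ± SE from 3–4 experiments.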

Experiment [3] is described as follows: Cytotoxicity against human doxorubicin-resistant K562/Adr cells after 48 hrs by MTT assay. The experiment is classed as cell-based. Put shortly:
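Doxorubicin-resistant K562/Adr cells, maintained in RPMI1640/10% FBS containing 0.5 µM doxorubicin. Seeded at 1 × 10^4 cells/well, preincubated 24 h, then incubated 48 h at 37 °C, 5% CO2 with graded test concentrations (DMSO final <0.5%). MTT read-out. IC50 was 50% of vehicle-control absorbance. Mean ± SE, 3–4 experiments.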

The nature of experiment [4]: Cytotoxicity against human doxorubicin-resistant K562/Adr cells in presence of 1 uM doxorubicin after 48 hrs by MTT assay. The experiment is classed as cell-based.
The test system of the next experiment is MCF7. Nature of the experiment: Cytotoxicity against human MCF7 cells after 48 hrs by MTT assay. The experiment is classed as cell-based. The note with it: MCF7, 48 h. Put shortly: (§2)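 MCF7 or COLO205 cells in RPMI1640 with 10% FBS, seeded at 5 × 10^3 cells and preincubated 24 h. Graded concentrations (DMSO final <0.5%) were then applied for 48 h at 37 °C, 5% CO2. Proliferation read by MTT. IC50 was the concentration halving absorbance versus vehicle-treated controls. Mean ± SE of 3–4 experiments.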

A further experiment concerns COLO 205. The experiment is described as follows: Cytotoxicity against human COLON205 cells after 48 hrs by MTT assay. Type of experiment: cell-based. The note with it: COLO 205, 48 h. The essentials:
as §2

The next experiment concerns MDR. Nature of the experiment: Reversal of MDR against KBC2 cells assessed as reduction in cytotoxicity of colchicine at 5 ug/ml. The experiment is classed as functional, cell-based. The following applies: Homo sapiens.

On to `COC(=O)CC(=O)O[C@@H]1CC[C@]2(C)[C@H]3C[C@@H](OC(C)=O)[C@@H]4[C@@H]([C@]5(C)CC[C@H](C(C)(C)O)O5)CC[C@@]4(C)[C@]3(C)CC[C@H]2C1(C)C` [METHYL PAPYRIFERATE], for which the IC50 was 33.8 µM in the experiment with KB; 31.1 µM in [1]; 3.7 µM in experiment [2]; 32.6 µM in the experiment on K562; 36.8 µM in [3]; 10.6 µM in experiment [4]. For the same molecule, the half-maximal inhibitory concentration (IC50) with MCF7 stood at 48.9 µM; in the experiment on COLO 205 it was 49.6 µM. The result in the experiment on MDR was Active.

Turning to `CC1(C)[C@H](O)CC[C@]2(C)[C@H]3CC[C@@H]4[C@@H]([C@]5(C)CCC(=O)O5)CC[C@@]4(C)[C@]3(C)CC[C@@H]12` [CABRALEAHYDROXYLACTONE], the IC50 in the experiment on KB is greater than 100 µM; in experiment [1], greater than 100 µM; in experiment [2], 20.6 µM; in the experiment with K562, greater than 100 µM; in experiment [3], greater than 100 µM; in [4] it was greater than 100 µM. Further, the IC50 with MCF7 and with COLO 205 was greater than 100 µM each time.

Consider `CC(=O)O[C@@H]1C[C@@H]2[C@@]3(C)CC[C@@H](OC(C)=O)C(C)(C)[C@@H]3CC[C@@]2(C)[C@]2(C)CC[C@H]([C@]3(C)CC[C@H](C(C)(C)O)O3)[C@@H]12`, for which the IC50 came to 35.1 µM in the experiment with KB; 62.2 µM in [1]; 3 µM in experiment [2]; 26.2 µM in the experiment with K562; 33.2 µM in experiment [3]; 23.9 µM in [4]. Besides, the IC50 in the experiment with MCF7 was 78.4 µM; with COLO 205, 58 µM.
